The record followed here is ChEMBL document CHEMBL5661979, “Pharmacological inhibition of BMK1 suppresses tumor growth through promyelocytic leukemia protein” (Cancer Cell, 2010).

Assay [1] concerns the target T1, Serine/threonine-protein kinase 4 (Homo sapiens) (UniProt Q13043).
T1 sequence (whole entry): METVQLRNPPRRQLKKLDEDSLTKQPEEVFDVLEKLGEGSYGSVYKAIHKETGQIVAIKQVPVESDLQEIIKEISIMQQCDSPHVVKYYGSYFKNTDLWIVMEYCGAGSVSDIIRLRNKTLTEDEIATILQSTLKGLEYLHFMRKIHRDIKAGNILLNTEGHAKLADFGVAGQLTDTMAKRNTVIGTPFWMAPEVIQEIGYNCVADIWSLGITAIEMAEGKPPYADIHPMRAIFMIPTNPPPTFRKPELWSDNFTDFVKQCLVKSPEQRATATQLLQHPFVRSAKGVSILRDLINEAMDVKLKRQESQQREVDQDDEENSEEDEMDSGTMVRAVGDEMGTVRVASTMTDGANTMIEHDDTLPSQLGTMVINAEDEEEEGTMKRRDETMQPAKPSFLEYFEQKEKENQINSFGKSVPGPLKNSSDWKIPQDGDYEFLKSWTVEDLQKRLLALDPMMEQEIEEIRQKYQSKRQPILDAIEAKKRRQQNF
In words: Inhibition of MST1 in human HeLa cells lysate at 2 uM pre incubated for 15 mins followed by ADP acyl phosphate probe addition and measured after 10 mins by LC-MS/MS analysis relative to control. Format: subcellular. The following applies: time 25.0 min.

Assay [2] has as its target T2, Phosphatidylinositol 5-phosphate 4-kinase type-2 gamma (Homo sapiens) (UniProt Q8TBX8).
T2 sequence (whole entry): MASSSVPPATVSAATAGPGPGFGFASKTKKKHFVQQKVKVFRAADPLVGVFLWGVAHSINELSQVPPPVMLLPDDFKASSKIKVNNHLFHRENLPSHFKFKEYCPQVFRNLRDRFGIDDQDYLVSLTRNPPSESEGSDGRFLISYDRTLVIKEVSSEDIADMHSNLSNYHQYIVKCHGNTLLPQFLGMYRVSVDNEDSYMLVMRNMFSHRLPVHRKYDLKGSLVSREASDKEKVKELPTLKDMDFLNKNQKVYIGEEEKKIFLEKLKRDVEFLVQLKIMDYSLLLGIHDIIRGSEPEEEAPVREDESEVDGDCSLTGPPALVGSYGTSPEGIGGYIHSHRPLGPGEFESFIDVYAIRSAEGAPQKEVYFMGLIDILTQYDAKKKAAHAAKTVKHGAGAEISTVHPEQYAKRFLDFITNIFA
The experiment in a line: Inhibition of PIP5K2C LIP1 site in human HeLa cells lysate at 10 uM pre incubated for 15 mins followed by ATP acyl phosphate probe addition and measured after 10 mins by LC-MS/MS analysis relative to control. Format: subcellular. The note with it: time 25.0 min.

The target in assay [3] is Phosphatidylinositol 4-kinase beta (Homo sapiens, UniProt Q9UBF8). The experiment in a line: Inhibition of PIK4CB in human HeLa cells lysate at 10 uM pre incubated for 15 mins followed by ADP acyl phosphate probe addition and measured after 10 mins by LC-MS/MS analysis relative to control. Format: subcellular. The following applies: time 25.0 min.
Sequence of Phosphatidylinositol 4-kinase beta (Q9UBF8 2-816 limits assumed): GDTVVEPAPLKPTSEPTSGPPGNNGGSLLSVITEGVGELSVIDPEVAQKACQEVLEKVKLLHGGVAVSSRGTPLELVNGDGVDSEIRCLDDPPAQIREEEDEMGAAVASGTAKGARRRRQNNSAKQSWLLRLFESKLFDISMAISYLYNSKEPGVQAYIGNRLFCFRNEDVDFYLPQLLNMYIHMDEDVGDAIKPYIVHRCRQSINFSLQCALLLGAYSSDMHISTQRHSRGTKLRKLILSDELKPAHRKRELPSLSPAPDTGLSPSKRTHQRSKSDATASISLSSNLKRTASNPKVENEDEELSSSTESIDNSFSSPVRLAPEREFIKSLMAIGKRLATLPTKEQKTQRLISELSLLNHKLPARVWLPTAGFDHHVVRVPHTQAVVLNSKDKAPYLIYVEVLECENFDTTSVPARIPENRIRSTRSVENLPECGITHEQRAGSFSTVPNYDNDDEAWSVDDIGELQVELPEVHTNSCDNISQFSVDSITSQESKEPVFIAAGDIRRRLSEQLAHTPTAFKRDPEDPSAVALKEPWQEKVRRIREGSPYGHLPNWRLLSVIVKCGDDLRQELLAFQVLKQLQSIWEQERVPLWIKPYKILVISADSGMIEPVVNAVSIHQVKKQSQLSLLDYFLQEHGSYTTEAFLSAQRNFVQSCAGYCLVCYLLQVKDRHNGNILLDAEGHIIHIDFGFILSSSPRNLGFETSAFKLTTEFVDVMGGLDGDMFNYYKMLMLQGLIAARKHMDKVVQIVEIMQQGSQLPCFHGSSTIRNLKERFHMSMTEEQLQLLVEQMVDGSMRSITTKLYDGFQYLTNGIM
A short description of assay [4]: Inhibition of MST4/YSK1 in human HeLa cells lysate at 50 uM pre incubated for 15 mins followed by ADP acyl phosphate probe addition and measured after 10 mins by LC-MS/MS analysis relative to control. The note with it: 25 min, condition cancer.
Assay [5] addresses eIF-2-alpha kinase GCN2 (Homo sapiens, UniProt Q9P2K8). In words: Inhibition of GCN2 in human HeLa cells lysate at 2 uM pre incubated for 15 mins followed by ATP acyl phosphate probe addition and measured after 10 mins by LC-MS/MS analysis relative to control. Format: subcellular. The following applies: time 25.0 min.
Assay [6] addresses T3, Phosphatidylinositol 5-phosphate 4-kinase type-2 alpha (Homo sapiens) (UniProt P48426).
T3 sequence (whole entry): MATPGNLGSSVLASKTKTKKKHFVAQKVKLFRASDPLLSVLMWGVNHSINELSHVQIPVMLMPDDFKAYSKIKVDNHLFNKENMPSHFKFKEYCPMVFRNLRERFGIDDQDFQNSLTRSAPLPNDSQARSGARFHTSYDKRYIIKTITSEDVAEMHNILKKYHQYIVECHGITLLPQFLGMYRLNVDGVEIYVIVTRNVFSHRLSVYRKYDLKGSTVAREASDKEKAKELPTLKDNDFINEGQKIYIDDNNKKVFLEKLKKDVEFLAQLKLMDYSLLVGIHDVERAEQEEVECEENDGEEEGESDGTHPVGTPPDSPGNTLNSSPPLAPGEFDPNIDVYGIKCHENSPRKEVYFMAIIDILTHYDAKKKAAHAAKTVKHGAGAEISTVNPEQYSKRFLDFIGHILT
The experiment in a line: Inhibition of PIP5K2A LIP1 site in human HeLa cells lysate at 50 uM pre incubated for 15 mins followed by ADP acyl phosphate probe addition and measured after 10 mins by LC-MS/MS analysis relative to control. Format: subcellular. The following applies: time 25.0 min.

The target in assay [7] is T4, Serine/threonine-protein kinase Sgk3 (Homo sapiens, UniProt Q96BR1).
T4 sequence (Q96BR1 whole entry): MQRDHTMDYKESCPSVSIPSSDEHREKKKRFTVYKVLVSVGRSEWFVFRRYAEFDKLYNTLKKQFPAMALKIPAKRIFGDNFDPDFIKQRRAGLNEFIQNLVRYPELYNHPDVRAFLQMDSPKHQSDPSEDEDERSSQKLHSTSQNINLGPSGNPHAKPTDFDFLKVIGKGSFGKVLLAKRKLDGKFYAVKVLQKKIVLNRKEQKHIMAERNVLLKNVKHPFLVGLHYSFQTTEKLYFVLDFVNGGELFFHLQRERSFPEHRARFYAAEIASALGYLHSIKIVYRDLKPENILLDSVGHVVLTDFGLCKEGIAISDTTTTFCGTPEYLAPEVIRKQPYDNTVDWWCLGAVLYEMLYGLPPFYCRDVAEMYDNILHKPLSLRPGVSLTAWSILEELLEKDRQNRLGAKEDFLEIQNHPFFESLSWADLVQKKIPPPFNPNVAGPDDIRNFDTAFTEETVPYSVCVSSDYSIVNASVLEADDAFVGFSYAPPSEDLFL
In words: Inhibition of SGK3 in human HeLa cells lysate pre incubated for 15 mins followed by ADP acyl phosphate probe addition and measured after 10 mins by LC-MS/MS analysis. Format: subcellular.

In assay [8] the target is Tyrosine-protein kinase JAK1 (Homo sapiens, UniProt P23458). In words: Inhibition of JAK1 domain 2 in human HeLa cells lysate at 2 uM pre incubated for 15 mins followed by ATP acyl phosphate probe addition and measured after 10 mins by LC-MS/MS analysis relative to control. Format: subcellular. The note with it: time 25.0 min.
Sequence of Tyrosine-protein kinase JAK1 (P23458 whole entry, the tested form may be a part): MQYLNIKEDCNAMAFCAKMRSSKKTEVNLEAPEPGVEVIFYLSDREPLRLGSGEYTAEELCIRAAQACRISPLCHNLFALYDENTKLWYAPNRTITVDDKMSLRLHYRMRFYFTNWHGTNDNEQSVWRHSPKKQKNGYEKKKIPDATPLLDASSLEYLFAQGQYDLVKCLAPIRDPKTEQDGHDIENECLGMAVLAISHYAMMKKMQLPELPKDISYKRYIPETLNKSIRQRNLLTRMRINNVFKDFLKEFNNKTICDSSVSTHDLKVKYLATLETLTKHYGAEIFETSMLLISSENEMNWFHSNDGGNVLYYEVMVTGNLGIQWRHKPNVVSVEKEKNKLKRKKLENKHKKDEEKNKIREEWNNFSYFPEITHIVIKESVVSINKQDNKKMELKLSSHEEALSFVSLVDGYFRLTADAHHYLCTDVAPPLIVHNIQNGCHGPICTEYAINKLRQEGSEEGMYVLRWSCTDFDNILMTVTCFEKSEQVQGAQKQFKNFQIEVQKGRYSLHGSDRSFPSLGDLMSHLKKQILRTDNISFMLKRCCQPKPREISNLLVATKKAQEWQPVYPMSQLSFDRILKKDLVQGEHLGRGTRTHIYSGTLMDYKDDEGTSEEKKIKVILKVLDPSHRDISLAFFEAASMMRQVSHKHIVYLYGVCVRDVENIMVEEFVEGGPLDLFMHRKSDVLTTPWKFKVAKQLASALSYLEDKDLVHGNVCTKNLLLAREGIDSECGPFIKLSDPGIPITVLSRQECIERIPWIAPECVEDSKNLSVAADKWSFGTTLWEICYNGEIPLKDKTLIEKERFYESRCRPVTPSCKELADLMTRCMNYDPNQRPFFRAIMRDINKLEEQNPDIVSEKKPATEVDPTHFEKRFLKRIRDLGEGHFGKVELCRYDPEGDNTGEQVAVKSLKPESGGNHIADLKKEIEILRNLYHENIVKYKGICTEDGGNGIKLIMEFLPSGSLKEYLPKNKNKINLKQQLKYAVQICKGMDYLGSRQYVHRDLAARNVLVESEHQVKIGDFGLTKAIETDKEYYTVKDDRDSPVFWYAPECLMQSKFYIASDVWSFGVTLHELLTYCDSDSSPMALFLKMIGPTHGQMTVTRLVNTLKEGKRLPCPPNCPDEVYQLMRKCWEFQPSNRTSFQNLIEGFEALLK
In assay [9] the test system is HeLa. The experiment in a line: Antitumor activity against human HeLa cells xenografted in NOD/SCID mouse assessed as reduction tumor growth at 50 mg/kg, ip administered for 28 days. It is filed as functional, organism-based. The note with it: time 28.0 day. The gist of the method: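 HeLa cells (5×10^5, in DMEM) were injected s.c. into the right flank of 6-week-old Nod/Scid mice on day 0. Dosing was 50 mg/kg i.p. twice daily, starting on day 1, 7 or 14 and continuing to day 28; controls received carrier. 6 mice per treated group. Tumors were measured every 2–3 days.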

Assay [10] in a line: Inhibition of NEK6/7 in human HeLa cells lysate at 2 uM pre incubated for 15 mins followed by ADP acyl phosphate probe addition and measured after 10 mins by LC-MS/MS analysis relative to control. The note with it: 25 min, condition cancer.

Activity calls are given as the source filed them. No cut-off for these calls is given here.

Sequence of eIF-2-alpha kinase GCN2 (Q9P2K8 whole entry): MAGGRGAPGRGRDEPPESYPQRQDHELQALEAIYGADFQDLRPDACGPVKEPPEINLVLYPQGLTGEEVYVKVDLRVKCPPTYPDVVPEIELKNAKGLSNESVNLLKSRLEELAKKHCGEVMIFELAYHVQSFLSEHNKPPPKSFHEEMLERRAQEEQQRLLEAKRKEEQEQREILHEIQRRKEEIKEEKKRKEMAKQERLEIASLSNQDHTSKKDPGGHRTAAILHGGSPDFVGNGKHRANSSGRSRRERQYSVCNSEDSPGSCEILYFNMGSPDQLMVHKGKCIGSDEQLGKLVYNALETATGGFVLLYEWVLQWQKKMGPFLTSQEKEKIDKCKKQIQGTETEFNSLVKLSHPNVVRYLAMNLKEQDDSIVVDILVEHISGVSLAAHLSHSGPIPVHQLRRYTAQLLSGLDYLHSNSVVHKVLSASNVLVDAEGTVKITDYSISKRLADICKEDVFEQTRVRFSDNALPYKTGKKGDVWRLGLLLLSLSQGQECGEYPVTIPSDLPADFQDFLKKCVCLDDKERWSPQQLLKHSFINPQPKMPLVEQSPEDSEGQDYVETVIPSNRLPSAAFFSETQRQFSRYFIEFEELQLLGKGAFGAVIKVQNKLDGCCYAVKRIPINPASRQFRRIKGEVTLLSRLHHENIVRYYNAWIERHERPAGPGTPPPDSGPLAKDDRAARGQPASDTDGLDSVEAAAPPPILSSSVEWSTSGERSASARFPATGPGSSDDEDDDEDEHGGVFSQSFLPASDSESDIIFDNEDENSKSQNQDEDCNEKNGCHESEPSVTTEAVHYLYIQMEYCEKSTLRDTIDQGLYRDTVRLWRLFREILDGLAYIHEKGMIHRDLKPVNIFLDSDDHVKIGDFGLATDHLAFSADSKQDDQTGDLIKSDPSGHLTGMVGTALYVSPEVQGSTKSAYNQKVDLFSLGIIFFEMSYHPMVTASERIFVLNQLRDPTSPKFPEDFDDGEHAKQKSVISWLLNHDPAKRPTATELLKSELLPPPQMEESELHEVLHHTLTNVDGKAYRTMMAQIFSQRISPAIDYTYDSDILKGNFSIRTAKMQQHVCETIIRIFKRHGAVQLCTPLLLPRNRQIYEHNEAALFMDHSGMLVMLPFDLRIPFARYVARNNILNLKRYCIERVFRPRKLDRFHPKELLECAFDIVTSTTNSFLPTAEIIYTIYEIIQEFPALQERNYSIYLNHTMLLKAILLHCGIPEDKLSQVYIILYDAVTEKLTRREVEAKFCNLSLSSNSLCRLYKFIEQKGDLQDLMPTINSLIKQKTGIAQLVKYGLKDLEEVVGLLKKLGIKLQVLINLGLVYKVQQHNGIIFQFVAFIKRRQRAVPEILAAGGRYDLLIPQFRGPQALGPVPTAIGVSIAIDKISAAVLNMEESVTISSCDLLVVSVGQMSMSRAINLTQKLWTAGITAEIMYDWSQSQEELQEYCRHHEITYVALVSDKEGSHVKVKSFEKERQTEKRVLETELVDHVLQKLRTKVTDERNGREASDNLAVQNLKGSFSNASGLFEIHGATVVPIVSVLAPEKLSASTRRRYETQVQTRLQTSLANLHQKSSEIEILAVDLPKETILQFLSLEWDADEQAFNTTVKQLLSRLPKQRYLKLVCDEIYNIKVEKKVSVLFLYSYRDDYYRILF

For orientation: inhibition means the relative decrease from the control value, in per cent. As a reminder, the IC50 is the point on the concentration scale where inhibition reaches its midpoint. Higher therefore signals lower potency. Regarding `CCOc1cc(N2CCC(O)CC2)ccc1Nc1ncc2c(n1)N(C)c1ccccc1C(=O)N2C`, the inhibition in assay [1] is 30.6%; in [2] it was -1.3%; in assay [3], 1.1%; in [5] it was 0.2%; in [6], 16.2%; in assay [8], 9.7%. In addition, the inhibition at 50 µM in assay [4] was -14.3%. In assay [7], the IC50 was more than 50 µM. In addition, the result in assay [9] was Active. Besides, in assay [10], the inhibition at 2 µM was found to be 6.4%.
